ChEMBL document CHEMBL1151920, “Synthesis and biological evaluation of penem inhibitors of bacterial signal peptidase” (Bioorg Med Chem Lett, 2009)
Values after ≈ are worked out from the molar mass of the structure shown.

Legend:
[1] = system: Escherichia coli; assay: Antibacterial activity against permeabilizing agent polymyxin B-treated Escherichia coli ATCC 25922 after 18 hrs by liquid dilution method; assay type: functional; details: ATCC 25922, 18 h
Procedure, shortened: (§1)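 Broth microdilution MIC. Compounds 2-fold serially diluted in cation-adjusted Mueller–Hinton broth. Bacteria grown to 10^8 cfu/mL, then inoculated at a final 5 × 10^5 cells/mL. Incubated 37 °C, 18 h. MIC taken as the lowest concentration giving no visible growth. E. coli ATCC25922 was tested in the presence of polymyxin B as permeabilizing agent.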

[2] = system: Staphylococcus aureus; assay: Antibacterial activity against methicillin-resistant Staphylococcus aureus USA300 after 18 hrs by liquid dilution method; assay type: functional; details: USA300, 18 h
[3] = system: Staphylococcus epidermidis; assay: Antibacterial activity against Staphylococcus epidermidis RP62A after 18 hrs by liquid dilution method; assay type: functional; procedure, shortened: as §1
[4] = system: Staphylococcus aureus; assay: Antibacterial activity against Staphylococcus aureus 8325 after 18 hrs by liquid dilution method; assay type: functional; details: Staphylococcus aureus, 8325, 18 h; procedure, shortened: as §1
[5] = molecular target: Signal peptidase I (Escherichia coli K-12, UniProt P00803); assay: Inhibition of Escherichia coli signal peptidase
Chain of Signal peptidase I (P00803 whole entry): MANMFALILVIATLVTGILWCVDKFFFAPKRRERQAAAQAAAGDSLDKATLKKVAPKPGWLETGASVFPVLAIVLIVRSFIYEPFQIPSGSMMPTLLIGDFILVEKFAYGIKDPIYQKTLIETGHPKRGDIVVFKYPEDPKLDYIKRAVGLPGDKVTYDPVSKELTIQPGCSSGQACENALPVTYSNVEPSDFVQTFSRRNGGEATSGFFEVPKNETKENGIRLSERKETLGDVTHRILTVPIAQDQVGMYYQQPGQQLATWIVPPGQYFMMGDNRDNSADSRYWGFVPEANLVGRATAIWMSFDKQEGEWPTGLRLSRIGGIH

| IC50 [5] | SMILES | MIC [1] | MIC [2] | MIC [3] | MIC [4] |
| --- | --- | --- | --- | --- | --- |
| – | CC[C@H](C)[C@H](NC(C)=O)C(=O)O[C@H](C)[C@H]1C(=O)N2C(C(=O)OCc3ccc([N+](=O)[O-])cc3)=CS[C@@H]12 | > 200 µg/mL | > 200 µg/mL | > 200 µg/mL | > 200 µg/mL |
| – | CC(C)NC(=O)O[C@H](C)[C@H]1C(=O)N2C(C(=O)OCc3ccc([N+](=O)[O-])cc3)=CS[C@@H]12 | > 200 µg/mL | 100 µg/mL (≈ 230 µM) | 100 µg/mL (≈ 230 µM) | > 200 µg/mL |
| – | CC(=O)N[C@@H](C)C(=O)O[C@H](C)[C@H]1C(=O)N2C(C(=O)OCc3ccc([N+](=O)[O-])cc3)=CS[C@@H]12 | > 200 µg/mL | > 200 µg/mL | > 200 µg/mL | > 200 µg/mL |
| – | CCCC(=O)O[C@H](C)[C@H]1C(=O)N2C(C(=O)OCc3ccc([N+](=O)[O-])cc3)=CS[C@@H]12 | > 200 µg/mL | > 200 µg/mL | 100 µg/mL (≈ 238 µM) | > 200 µg/mL |
| – | C[C@@H](O)[C@H]1C(=O)N2C(C(=O)OCc3ccc([N+](=O)[O-])cc3)=CS[C@@H]12 | > 200 µg/mL | > 200 µg/mL | 50 µg/mL (≈ 143 µM) | 200 µg/mL (≈ 571 µM) |
| – | CCC(=O)O[C@H](C)[C@H]1C(=O)N2C(C(=O)OCc3ccc([N+](=O)[O-])cc3)=CS[C@@H]12 | > 200 µg/mL | > 200 µg/mL | 100 µg/mL (≈ 246 µM) | > 200 µg/mL |
| – | CCNC(=O)O[C@H](C)[C@H]1C(=O)N2C(C(=O)OCc3ccc([N+](=O)[O-])cc3)=CS[C@@H]12 | > 200 µg/mL | 100 µg/mL (≈ 237 µM) | 100 µg/mL (≈ 237 µM) | > 200 µg/mL |
| – | CC(C)C(=O)O[C@H](C)[C@H]1C(=O)N2C(C(=O)OCc3ccc([N+](=O)[O-])cc3)=CS[C@@H]12 | > 200 µg/mL | > 200 µg/mL | 50 µg/mL (≈ 119 µM) | > 200 µg/mL |
| 0.18 µM | C[C@@H](O)[C@H]1C(=O)N2C(C(=O)O)=CS[C@@H]12 | – | – | – | – |
| – | CC(=O)N[C@H](C(=O)O[C@H](C)[C@H]1C(=O)N2C(C(=O)OCc3ccc([N+](=O)[O-])cc3)=CS[C@@H]12)C(C)C | > 200 µg/mL | > 200 µg/mL | > 200 µg/mL | > 200 µg/mL |
| – | CC(=O)O[C@H](C)[C@H]1C(=O)N2C(C(=O)OCc3ccc([N+](=O)[O-])cc3)=CS[C@@H]12 | > 200 µg/mL | > 200 µg/mL | 100 µg/mL (≈ 255 µM) | > 200 µg/mL |
| – | CCOCO[C@H](C)[C@H]1C(=O)N2C(C(=O)OCc3ccc([N+](=O)[O-])cc3)=CS[C@@H]12 | > 200 µg/mL | > 200 µg/mL | 50 µg/mL (≈ 122 µM) | > 200 µg/mL |
| – | CC(=O)NCC(=O)O[C@H](C)[C@H]1C(=O)N2C(C(=O)OCc3ccc([N+](=O)[O-])cc3)=CS[C@@H]12 | > 200 µg/mL | > 200 µg/mL | > 200 µg/mL | > 200 µg/mL |
| – | CC(C)CC(=O)O[C@H](C)[C@H]1C(=O)N2C(C(=O)OCc3ccc([N+](=O)[O-])cc3)=CS[C@@H]12 | > 200 µg/mL | > 200 µg/mL | 100 µg/mL (≈ 230 µM) | > 200 µg/mL |
| – | COCO[C@H](C)[C@H]1C(=O)N2C(C(=O)OCc3ccc([N+](=O)[O-])cc3)=CS[C@@H]12 | > 200 µg/mL | > 200 µg/mL | 50 µg/mL (≈ 127 µM) | > 200 µg/mL |
| – | COCCOCO[C@H](C)[C@H]1C(=O)N2C(C(=O)OCc3ccc([N+](=O)[O-])cc3)=CS[C@@H]12 | > 200 µg/mL | > 200 µg/mL | 100 µg/mL (≈ 228 µM) | 200 µg/mL (≈ 456 µM) |
